NRP1-CendR mod: alters CendR peptide binding to human NRP-1. O14786. FAM-RPARPAR peptide binding to NRP-1, fluorescence polarization. inhibition, % at 25 µM. 360,000 compounds, 0.85% hits;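 active means inhibition or corrected inhibition above about 18%, plus a signal ratio from 0.5 to 1.5, limit read from the data, passing the limit was not always enough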
Target sequence (O14786 whole entry, looked up): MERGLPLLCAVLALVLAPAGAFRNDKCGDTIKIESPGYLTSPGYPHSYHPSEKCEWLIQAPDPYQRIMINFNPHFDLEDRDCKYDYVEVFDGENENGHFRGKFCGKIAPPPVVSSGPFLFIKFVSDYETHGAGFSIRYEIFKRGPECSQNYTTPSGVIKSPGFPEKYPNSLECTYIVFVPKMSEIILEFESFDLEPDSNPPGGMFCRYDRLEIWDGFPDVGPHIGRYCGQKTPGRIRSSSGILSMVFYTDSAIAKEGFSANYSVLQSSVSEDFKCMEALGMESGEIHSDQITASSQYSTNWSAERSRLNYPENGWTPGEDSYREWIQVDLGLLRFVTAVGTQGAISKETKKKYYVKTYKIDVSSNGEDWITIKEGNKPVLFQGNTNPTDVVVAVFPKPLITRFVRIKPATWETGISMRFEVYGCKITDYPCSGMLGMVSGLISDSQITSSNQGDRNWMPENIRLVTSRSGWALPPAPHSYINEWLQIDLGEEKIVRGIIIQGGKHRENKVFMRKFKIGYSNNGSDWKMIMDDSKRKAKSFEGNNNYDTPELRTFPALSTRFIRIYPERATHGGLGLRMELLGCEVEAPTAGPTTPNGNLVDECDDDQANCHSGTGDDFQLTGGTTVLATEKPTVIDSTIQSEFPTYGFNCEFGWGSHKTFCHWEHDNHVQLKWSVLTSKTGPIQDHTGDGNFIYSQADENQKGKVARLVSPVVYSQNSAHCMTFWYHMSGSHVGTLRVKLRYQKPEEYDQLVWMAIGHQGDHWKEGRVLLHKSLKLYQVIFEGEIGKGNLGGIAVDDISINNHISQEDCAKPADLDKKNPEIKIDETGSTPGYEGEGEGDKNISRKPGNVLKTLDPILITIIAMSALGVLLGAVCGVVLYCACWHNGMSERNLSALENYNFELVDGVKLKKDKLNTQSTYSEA
ASAP1 inh: inhibitors of human ASAP1 ArfGAP activity; ASAP1-stimulated ARF1 GTP hydrolysis, GDP FP detection; inhibition, % at 16.5 µM; 360,000 compounds, 0.19% hits; in the data active means inhibition above about 25%;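 further: 0% = vehicle with enzyme and substrate and 100% = no enzyme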
V-ATPase pH: yeast V-ATPase proton transport regulation by pHLuorin. S. cerevisiae, pHLuorin cytosolic pH fluorescence. response, % at 10 µM. 350,000 compounds, 0.37% hits. AID 504577; in the data active means response mostly above about 7.3%, no sharp cut-off; inactive means mostly below about 5.4%; further: actives read high
Granule exo inh: lytic granule exocytosis inhibition; TALL-104 LAMP-1 surface exposure, flow cytometry; cells stimulated with thapsigargin and PMA; inhibition, % at 10 µM; 360,000 compounds, 0.66% hits; AID 651702;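 active means inhibition above about 55%, limit read from the data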
ARFGAP1 inhibitor: rat ARFGAP1 inhibition; Q62848; Arfgap1-stimulated ARF1 GTP hydrolysis, GDP FP detection; inhibition, % at 16.5 µM; 360,000 compounds, 0.26% hits;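 active means inhibition above a per-plate limit, mean inhibition of low control wells plus 3 SD, cut at about 25% in these data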;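 further: 0% = DMSO wells with enzyme and 100% = wells lacking Arfgap1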
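Material: truncated rat Arfgap1 GAP domain; Incubation: compound-enzyme preincubation 20 min, reaction 120 min, detection 60 min, 25 °C; Read-out: percent inhibition of Arfgap1-stimulated GTP hydrolysis; Technique: FP, GDP Alexa 633 tracer displaced from anti-GDP antibody, 620/688 nm; Controls: No-Arfgap1 wells (100%) versus DMSO full-reaction wells (0%); Replication: single well per compound.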
An asterisk follows results filed as active; ? = inconclusive; nt = no result shown; + = active, no number. Most compounds without a hit are left out; they make up all but 2.2% or so of the library.

SMILES	NRP1-CendR mod	ASAP1 inh	V-ATPase pH	Granule exo inh	ARFGAP1 inhibitor
COC(=O)[C@]12C[C@H](CC(=O)N3CCC(c4ccccc4)CC3)C(=O)N(CCc3ccc(OC)c(OC)c3)C1=C[C@H](C(C)(C)C)O[C@@H]2C	nt	1.9	nt	nt	-1.2
O=[N+]([O-])c1ncccc1OCc1ccc(-c2ccccc2)cc1	-11.3	6.8	-0.4	86.0*	8.1
CC1(C)CN(O)CCN1O	25.3*	-1.2	6.2	-0.9	0.8
Cc1ccccc1S(=O)(=O)Cc1ccc(C(=O)NCc2ccccc2)o1	0.0	7.8	6.5	2.6	-1.5
O=C(C1CCN(S(=O)(=O)c2ccc(Br)s2)CC1)N1CCc2ccccc21	43.3*	nt	5.5	?	nt
CCOc1ccc(S(=O)(=O)Nc2ccc(C(=O)N/N=C/c3c(C)nn(-c4ccccc4)c3N3CCCC3)cc2)cc1	20.6*	10.6	1.7	5.3	-5.2
COc1ccccc1C(=O)NC(=O)CSc1nncn1C	26.2*	4.1	3.7	-0.7	-12.2
C#CCOCCOCCOCCNc1nc(N2CCN(C(=O)C([C@@H](C)CC)n3cc(C(N)CC(C)C)nn3)CC2)nc(N2CCN(C(=O)[C@H](CCC(=O)O)n3cc(C(N)CC(C)C)nn3)CC2)n1 (some centres not stated)	16.9	nt	2.7	76.4*	nt
CC(=O)c1ccc(N2CCN(C(=O)/C=C/c3ccc(S(=O)(=O)N4CCOCC4)cc3)CC2)cc1	25.6*	7.7	0.9	1.0	9.4
COCCCNC(=O)c1ccc(CS(=O)(=O)c2ccccc2OC)o1	0.6	-5.5	-0.5	-3.4	5.3
CCN1CCN(C(c2cccs2)C(C)NC(=O)c2ccccc2F)CC1 (configuration not stated)	25.3*	8.8	10.8	0.7	3.7
CCn1c(=S)sc2c(=O)n(CC(=O)NCCCc3ccccc3)c(C)nc21	26.1*	-1.6	-2.7	-4.4	0.1
COc1cccc(N=Cc2nc(-c3ccccc3)oc2OC(C)=O)c1	-1.6	-2.2	1.0	63.8*	6.4
COC(=O)[C@]12C[C@H](CC(=O)NCC3CCCCC3)C(=O)N(CCc3ccc(OC)c(OC)c3)C1=C[C@H](C(C)(C)C)O[C@@H]2C	nt	7.1	nt	nt	10.9
CCN(CC)CCNC(=O)c1cc2cc3ccc(OC)cc3nc2o1	8.3	1.1	-1.7	2.5	6.5
c1ccc(-c2oc3ncnc(NCCCN4CCOCC4)c3c2-c2ccccc2)cc1	-10.3	5.8	-0.1	10.6	10.2
Cc1ccc(C(=O)N2CCC[C@@H]2C(=O)N2CCC[C@@H]2C(=O)NCc2ccccc2)cc1C	nt	-12.9	nt	nt	-15.7
Cc1ccccc1Nc1nnc(SCC(=O)N(C)C2CCS(=O)(=O)C2)s1 (configuration not stated)	-2.6	2.4	15.8*	-3.6	-5.3
CCOc1ccccc1NC(=O)Cn1cnc2c(cnn2-c2ccc(C)c(C)c2)c1=O	37.6*	6.0	-2.9	-2.8	-4.7
COc1cccc(Nc2nc(N)nc(CCl)n2)c1	5.3	0.8	-0.8	68.2*	-2.0
COC(=O)c1ccc(N2CCOCC2)c(NC(=O)c2cccnc2)c1	26.4*	1.2	2.2	-6.1	-3.3
CCCCOc1ccc(C(=O)N/C(=C/C=C/c2ccccc2)C(=O)O)cc1	21.4*	-0.7	-0.5	0.2	3.5
Cc1cc(OCC(=O)NCc2cccnc2)c2c(C)c(C)c(=O)oc2c1	6.6	-2.3	-5.2	-2.9	2.8
Cc1cccc(CN2C(=O)/C(=C\c3ccc(C(=O)NCCCN4CCN(C)CC4)cc3)Oc3ccccc32)c1	1.4	11.4	1.2	35.1	9.9
CCSc1nc2ccccc2n1Cc1cccc([N+](=O)[O-])c1	22.6*	-3.3	0.4	-1.7	-9.5
SMILES	NRP1-CendR mod	ASAP1 inh	V-ATPase pH	Granule exo inh	ARFGAP1 inhibitor
Cc1ccc(/C=N/NC(=O)c2nnn(-c3nonc3N)c2C)o1	20.2*	14.5	2.4	3.3	-5.2
CCCCc1c(-c2ccccc2OC)ncn1Cc1ccc(C(C)(C)C)cc1	nt	-18.9	nt	nt	-0.5
CC1(C)OC1COc1c2ccoc2cc2oc(=O)ccc12 (configuration not stated)	6.8	5.1	0.8	79.8*	7.9
COc1ccc(N2C(=O)c3[nH]nc(-c4ccccc4)c3C2c2ccc(Br)cc2)cc1 (configuration not stated)	nt	-0.5	nt	nt	3.9
CCCCOc1ccc(CSCCN=C(N)N)cc1	39.7*	-11.8	-1.2	-2.7	-1.8
COc1ccc(NC(=S)Nn2cnnc2)c(OC)c1	43.5*	5.5	1.8	-0.9	2.0
Nc1[nH]c(C(=O)c2ccccc2)c(-c2cccnc2)c1C(=O)c1ccccc1	nt	5.2	nt	nt	4.2
CCOC(=O)c1ccc2[nH]c(C)c(C)c2c1	45.5*	-0.1	2.2	-6.4	6.9
Nc1ccn([C@@H]2O[C@H](C(=O)N[C@H](Cc3ccccc3)C(=O)Nc3ccc4scnc4c3)[C@@H](O)[C@H]2O)c(=O)n1	nt	15.7	nt	nt	-16.1
COc1ccc(C(=O)Nc2ccc3ccccc3c2)c(OC)c1	-17.0	-3.0	-1.6	22.2	12.0
COc1ccc(CNC(=O)CSc2nc3ccc(C)cc3[nH]2)cc1	3.9	-17.5	3.6	-1.1	9.3
CN(C)c1ccc(C=c2c3cc([N+](=O)[O-])ccc3n3c2cc(-c2ccccc2)[n+]3C)cc1	3.9	19.5	1.5	19.6	39.1*
NC(=O)c1ncn([C@@H]2O[C@H](C(=O)N[C@H](Cc3c[nH]c4ccccc34)C(=O)NCC(=O)N3CCCCC3)[C@@H](O)[C@H]2O)n1	nt	-4.0	nt	nt	-7.4
CCC(=O)NC(=S)Nc1ccc(S(=O)(=O)NC(C)=O)cc1	24.7*	-9.8	-1.1	2.5	13.1
O=C(NCc1ccccc1)[C@H]1CCCN1C(=O)[C@H]1CCCN1C(=O)c1ccc(F)cc1	nt	-14.9	nt	nt	-6.1
COc1ccc(C(=O)N(CCc2ccccc2)Cc2ccccc2)c(OC)n1	1.4	8.8	-0.3	23.3	-3.4
C#Cc1ccc([C@@H]2C=C(C(=O)OCC=C)O[C@H](OCC)[C@H]2CCCO)cc1	-11.0	-7.6	3.0	1.6	7.6
Cc1ccc2nc(CN(C)C(=O)[C@H]3O[C@@H](n4cnc(C(N)=O)n4)[C@H](O)[C@@H]3O)[nH]c2c1	nt	1.0	nt	nt	-1.2
Cc1ccc(Oc2ccc(NS(=O)(=O)c3cccc(C(=O)O)c3)cc2)cc1	-13.7	1.9	-0.6	-1.6	12.1
COc1ccc(C(=O)Nc2c(F)c(F)c(F)c(F)c2F)c(OC)c1	20.2*	0.7	-0.2	-0.2	-5.3
CC(=O)c1ccc(N(CC(=O)NC2CCCC2)C(=O)CNC(=O)c2ccco2)cc1	9.6	-1.4	0.1	-3.8	-6.0
O=C(NCCc1ccc(O)cc1)c1ccc(Cl)cc1	24.1*	12.6	-0.5	0.6	1.5
Cn1c(=O)c2[nH]c(CCCc3ccc([N+](=O)[O-])cc3)nc2n(C)c1=O	30.0*	1.8	-3.4	-0.9	-7.5
O=C(c1cccs1)c1no[n+]([O-])c1C(=O)c1cccs1	-8.6	nt	2.4	82.0*	nt
COc1cccc(/C=C/C(=O)OCC(=O)Nc2ccc(Cl)c(S(=O)(=O)N(C)C)c2)c1	0.6	14.3	0.2	-2.5	6.6
C=CC[C@]1(c2ccccc2)C(=O)N2C[C@H]3CON(C)[C@H]3C[C@H]2c2ccccc21	nt	3.5	nt	nt	4.3
